In general, IC50 refers to the concentration that gives 50% inhibition. By Ki is commonly meant a dissociation constant, usually derived from enzyme kinetics or from competition with a known ligand. By inhibition is commonly meant how much of the control response was suppressed.

Test [1] has as its target T1, Kappa-type opioid receptor (Homo sapiens, UniProt P41145). The experiment in a line: Antagonist activity against human kappa opioid receptor expressed in human U2OS cells co-expressing beta-arrestin2 pre-treated for 15 mins before U69,593 stimulation for 90 mins by DiscoveRx beta-arrestin2 recruitment based PathHunter assay. In kind it is cell-based.
Test [2] deals with T1, Kappa-type opioid receptor. The experiment in a line: Antagonist activity against HA-tagged human recombinant kappa opioid receptor expressed in CHO cell membranes incubated for 1 hr by [35S]GTPgammaS binding assay. In kind it is functional. Background: GTPγS is a poorly hydrolysed GTP analogue; its binding reports G protein activation.
Test [3] addresses T1, Kappa-type opioid receptor. The experiment in a line: Antagonist activity against HA-tagged human recombinant kappa opioid receptor expressed in CHO cells assessed as inhibition of U69,593-induced ERK phosphorylation pre-incubated with compound before U69,593 stimulation for 10 mins. The format is cell-based.
For test [4], the target named is T2, Delta-type opioid receptor (Homo sapiens, UniProt P41143). The experiment in a line: Binding affinity to delta opioid receptor (unknown origin).
Test [5] has as its target T1, Kappa-type opioid receptor. The experiment in a line: Antagonist activity against HA-tagged human recombinant kappa opioid receptor expressed in CHO cells assessed as inhibition of U69,593-induced ERK phosphorylation pre-incubated with compound before U69,593 stimulation for 10 mins relative to control. In kind it is cell-based. The arrangement: concentration or dose not given beside the values. In outline: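 hKOR-CHO cells, 15,000 per well, plated overnight at 37 °C and serum-starved 1 h. Compound added, then 100 nM U69,593 for 10 min at 37 °C. Fixed cells stained overnight at 4 °C for phospho- and total ERK1/2. In-cell western read by infrared imaging at 700/800 nm. Three-parameter nonlinear fit; 2–4 replicates per experiment, n ≥ 3.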

Test [6] concerns the target T3, Mu-type opioid receptor (Homo sapiens, UniProt P35372). The experiment in a line: Binding affinity to mu opioid receptor (unknown origin).
Test [7] addresses T1, Kappa-type opioid receptor. The experiment in a line: Antagonist activity against human kappa opioid receptor expressed in human U2OS cells co-expressing beta-arrestin2 pre-treated for 15 mins before U69,593 stimulation for 90 mins by DiscoveRx beta-arrestin2 recruitment based PathHunter assay relative to control. The format is cell-based. The arrangement: concentration or dose not given beside the values. The method in brief: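 U2OS-hKOR-βarrestin2 PathHunter cells, 5,000 per well, plated overnight in Opti-MEM with 1% FBS. Antagonist pretreatment 15 min at 37 °C, then 1 μM U69,593 for 90 min at 37 °C. Detection reagent 60 min at room temperature; chemiluminescence read-out. Concentration-response curves fitted by three-parameter regression; n ≥ 3 independent experiments.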
(Activated receptors often draw arrestin, which recruitment assays turn into a signal.)

The target in test [8] is Kappa-type opioid receptor (Rattus norvegicus, UniProt P34975). The experiment in a line: Displacement of radio-labeled U69,593 from rat kappa opioid receptor expressed in HEK293 cell membranes.
In test [9] the target is T2, Delta-type opioid receptor. The experiment in a line: Antagonist activity against delta opioid receptor (unknown origin).
Test [10] addresses T3, Mu-type opioid receptor. The experiment in a line: Antagonist activity against mu opioid receptor (unknown origin).

T2 sequence (P41143 whole entry): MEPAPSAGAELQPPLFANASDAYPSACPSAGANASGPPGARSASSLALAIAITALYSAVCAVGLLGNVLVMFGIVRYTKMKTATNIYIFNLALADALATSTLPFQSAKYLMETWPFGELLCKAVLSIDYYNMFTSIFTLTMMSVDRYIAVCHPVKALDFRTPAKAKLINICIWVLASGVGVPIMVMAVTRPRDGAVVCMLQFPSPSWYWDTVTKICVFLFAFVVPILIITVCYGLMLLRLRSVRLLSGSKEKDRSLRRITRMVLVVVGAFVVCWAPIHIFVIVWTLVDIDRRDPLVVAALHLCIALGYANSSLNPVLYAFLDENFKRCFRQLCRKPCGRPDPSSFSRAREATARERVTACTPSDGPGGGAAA
T3 sequence (P35372 whole entry): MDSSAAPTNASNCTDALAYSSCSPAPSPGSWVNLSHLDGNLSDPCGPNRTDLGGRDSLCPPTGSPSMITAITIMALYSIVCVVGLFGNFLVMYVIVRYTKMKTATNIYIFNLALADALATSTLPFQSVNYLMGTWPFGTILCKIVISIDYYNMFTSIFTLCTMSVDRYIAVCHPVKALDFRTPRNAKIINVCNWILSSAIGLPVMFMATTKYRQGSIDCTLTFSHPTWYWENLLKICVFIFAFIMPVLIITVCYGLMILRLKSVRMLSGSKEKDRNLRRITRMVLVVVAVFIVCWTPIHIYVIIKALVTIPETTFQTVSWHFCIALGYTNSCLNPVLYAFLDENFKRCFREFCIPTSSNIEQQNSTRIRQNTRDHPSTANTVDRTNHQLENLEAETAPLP
T1 sequence (P41145 whole entry): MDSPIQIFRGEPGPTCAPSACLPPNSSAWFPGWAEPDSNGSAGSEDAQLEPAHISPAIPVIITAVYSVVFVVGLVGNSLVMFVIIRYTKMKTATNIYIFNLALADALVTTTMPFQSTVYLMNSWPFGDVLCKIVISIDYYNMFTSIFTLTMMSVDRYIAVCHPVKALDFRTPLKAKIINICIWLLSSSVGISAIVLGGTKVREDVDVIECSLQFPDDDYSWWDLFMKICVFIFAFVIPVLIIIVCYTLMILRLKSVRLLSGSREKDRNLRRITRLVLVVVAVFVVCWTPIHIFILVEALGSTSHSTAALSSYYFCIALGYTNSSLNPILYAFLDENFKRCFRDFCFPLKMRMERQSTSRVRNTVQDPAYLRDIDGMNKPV
Chain of Kappa-type opioid receptor (Rattus norvegicus, UniProt P34975) (P34975 whole entry): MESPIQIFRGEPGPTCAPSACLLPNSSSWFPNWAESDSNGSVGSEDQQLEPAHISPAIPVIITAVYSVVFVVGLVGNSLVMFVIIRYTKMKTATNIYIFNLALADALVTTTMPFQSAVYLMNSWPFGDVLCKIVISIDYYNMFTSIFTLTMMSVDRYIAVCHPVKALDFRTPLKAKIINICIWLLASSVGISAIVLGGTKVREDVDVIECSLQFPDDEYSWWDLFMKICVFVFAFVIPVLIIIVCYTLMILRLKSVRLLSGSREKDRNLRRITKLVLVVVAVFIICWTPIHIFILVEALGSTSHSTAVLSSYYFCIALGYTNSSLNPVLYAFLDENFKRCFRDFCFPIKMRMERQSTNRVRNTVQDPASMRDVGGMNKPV

For the molecule `Cc1ccc(S(=O)(=O)N(C)Cc2ccc(C(=O)N(C)CCN(Cc3ccccc3)C(C)C)cc2)cc1`, the concentration for half-maximal inhibition (IC50) entry in test [1], in test [2] (cho) and in test [3] was “Not Active” throughout.
For `Cc1ccc(S(=O)(=O)N2CCc3cc(C(=O)NCCN(Cc4ccc(Br)cc4)C(C)C)ccc3C2)cc1`, the results for the Ki (in test [4]; on Mu-type opioid receptor [6]; in [8]) were 5190 nM, 8170 nM and 73 nM, respectively. Besides, the inhibition in test [5] and in [7] was greater than 86% throughout.
As for `Cc1ccc(S(=O)(=O)N2CCc3cc(C(=O)NCCN(Cc4ccc(Br)cc4)C(C)(C)C)ccc3C2)cc1`, the inhibition in [5] and in [7] was greater than 86% each time.
Take `Cc1ccc(S(=O)(=O)N2CCc3cc(C(=O)NCCN(Cc4ccccc4)C(C)(C)C)ccc3C2)cc1`: the values for the inhibition constant (Ki) (in test [4]; on Mu-type opioid receptor [6]; in test [8]) were 2330 nM, 1750 nM and 37 nM, respectively. Also, the inhibition in test [5] and in [7] was greater than 86% in each case.
`Cc1ccc(S(=O)(=O)N2CCc3cc(C(=O)NCCN(Cc4ccc(Cl)cc4)C(C)(C)C)ccc3C2)cc1`: the inhibition constant Ki is greater than 10000 nM in test [4], greater than 10000 nM on Mu-type opioid receptor [6] and 53 nM in test [8]. The inhibition in test [5] and in [7] was greater than 86% in each case.
For the molecule `Oc1ccc2c3c1O[C@H]1c4[nH]c5c(c4C[C@@]4(O)[C@@H](C2)N(CC2CC2)CC[C@]314)C[C@@]1(O)[C@H]2Cc3ccc(O)c4c3[C@@]1(CCN2CC1CC1)[C@H]5O4`, the inhibition in test [5] and in test [7] was greater than 86% each time.
For the molecule `Cc1ccc(S(=O)(=O)N2CCc3cc(C(=O)NCCN(Cc4ccc(F)cc4)C(C)(C)C)ccc3C2)cc1`, the inhibition in [5] and in [7] was greater than 86% in each case.
For `Cc1ccc(S(=O)(=O)NCc2ccc(C(=O)NCCN(Cc3ccc(Br)cc3)C(C)C)cc2)cc1`, the inhibition in test [5] and in test [7] was greater than 86% each time.
Regarding `Cc1ccc(S(=O)(=O)N2CCc3cc(C(=O)NCCN(Cc4ccc(F)cc4)C(C)C)ccc3C2)cc1`, the inhibition in test [5] and in test [7] was greater than 86% in each case.
As to `Cc1ccc(S(=O)(=O)NCc2ccc(C(=O)NCC3CCCN(Cc4ccccc4)C3)cc2)cc1` (stereo not given), the half-maximal inhibitory concentration (IC50) in [2] (read-out: IC50) is greater than 18000 nM.
Consider `CCc1ccc(S(=O)(=O)N2CCc3cc(C(=O)NCCN(Cc4ccc(Br)cc4)C(C)C)ccc3C2)cc1`, for which the inhibition in test [5] and in [7] was greater than 86% throughout.
On to `Cc1ccc(S(=O)(=O)N2CCc3cc(C(=O)NCCN(Cc4ccc(Cl)cc4)C(C)C)ccc3C2)cc1`, for which the inhibition in test [5] and in test [7] was greater than 86% throughout.
Take `Cc1cc(C)c(S(=O)(=O)N2CCc3cc(C(=O)NCCN(Cc4ccc(F)cc4)C(C)(C)C)ccc3C2)c(C)c1`: the inhibition in [5] and in [7] was greater than 86% in each case.
`Cc1ccc(S(=O)(=O)NCc2ccc(C(=O)NCCN(Cc3ccccc3)C(C)C)cc2)cc1`: the Ki in test [4] turned out to be 1090 nM; at Mu-type opioid receptor [6], 306 nM; in test [8], 50 nM. Further, the inhibition in test [5] and in test [7] was greater than 86% in each case. Moreover, the IC50 in [9] is greater than 32000 nM; against Mu-type opioid receptor [10], greater than 24000 nM.
Regarding `CCc1ccc(S(=O)(=O)N2CCc3cc(C(=O)NCCN(Cc4ccccc4)C(C)(C)C)ccc3C2)cc1`, the inhibition in [5] and in test [7] was greater than 86% in each case.
In the case of `Cc1cc(C)c(S(=O)(=O)N2CCc3cc(C(=O)NCCN(Cc4ccccc4)C(C)C)ccc3C2)c(C)c1`, the inhibition in [5] and in [7] was greater than 86% in each case.
Turning to `Cc1cc(C)c(S(=O)(=O)N2CCc3cc(C(=O)NCCN(Cc4ccc(Br)cc4)C(C)(C)C)ccc3C2)c(C)c1`, the inhibition in [5] and in test [7] was greater than 86% throughout.
As for `Cc1ccc(S(=O)(=O)NCc2ccc(C(=O)NCCN3Cc4ccccc4C3)cc2)cc1`, in test [2] (read-out: IC50), the 50% inhibitory concentration (IC50) was greater than 18000 nM.
Still for that read-out and setting: the value for `Cc1ccc(S(=O)(=O)NCc2ccc(C(=O)NC3CCN(Cc4ccccc4)C3)cc2)cc1` (stereo not given) was greater than 18000 nM.
